Legend:
[1] = Selectivity index, ratio of IC50 for cytotoxic activity against mouse J774 cells to IC50 for antileishmanial activity against Leishmania donovani; type: toxicity, cell-based; conditions: read-out: Ratio IC50
[2] = Selectivity index, ratio of IC50 for cytotoxic activity against mouse J774 cells to IC50 for antileishmanial activity against Leishmania amazonensis amastigotes; type: toxicity, cell-based; conditions: read-out: Ratio IC50
[3] = test system: Leishmania amazonensis; experiment: Antileishmanial activity against beta-lactamase expressing Leishmania amazonensis amastigotes overnight infected in CD1 mouse macrophages incubated for 72 hrs by nitrocefin dye based assay in presence of posaconazole; type: functional, organism-based
[4] = Drug level in BALB/c mouse plasma at 40 mg/kg, po administered as single dose after 24 hrs; type: ADME, organism-based
In short: (§1)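 Mice received a single oral dose of 100 μmol/kg (40 mg/kg). Compound levels in plasma, liver, spleen and kidney were measured at 1, 2 and 24 h post-dose and reported as concentrations. Values are means ± standard errors of triplicate determinations.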

[5] = test system: Mus musculus; experiment: Toxicity in BALB/c mouse assessed as drug tolerance at 30 mg/kg/day, ip for 5 days; type: organism-based; conditions: in vivo, 120 h
In short: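 Compound was dissolved in water and injected i.p. into healthy, uninfected BALB/c mice at 30 mg/kg/day once daily for 5 consecutive days to assess in vivo tolerability.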

[6] = Drug level in BALB/c mouse liver at 40 mg/kg, po administered as single dose after 1 hr; type: ADME, organism-based; conditions: read-out: Drug uptake; in short: as §1
[7] = Drug level in BALB/c mouse plasma at 40 mg/kg, po administered as single dose after 1 hr; type: ADME, organism-based; in short: as §1
[8] = Drug level in BALB/c mouse spleen at 40 mg/kg, po administered as single dose after 24 hrs; type: ADME, organism-based; conditions: read-out: Drug uptake; in short: as §1
[9] = Drug level in BALB/c mouse liver at 40 mg/kg, po administered as single dose after 24 hrs; type: ADME, organism-based; conditions: read-out: Drug uptake; in short: as §1
[10] = Drug level in BALB/c mouse spleen at 40 mg/kg, po administered as single dose after 1 hr; type: ADME, organism-based; conditions: read-out: Drug uptake; in short: as §1
[11] = test system: Leishmania amazonensis; experiment: Antileishmanial activity against Leishmania amazonensis infected in mouse peritoneal macrophages after 72 hrs using 2 hrs parasite exposed mouse peritoneal macrophages

| Structure (SMILES) | selectivity ratio [1] | selectivity ratio [2] | Activity [5] | other results |
| --- | --- | --- | --- | --- |
| COc1ccc(-n2cc(-c3ccc(NC(=N)c4ccccn4)cc3OC(C)C)nn2)cc1 | 10 | 5.5 |  |  |
| CC(C)Oc1cc(NC(=N)c2ccccn2)ccc1-c1ccc(-c2ccccc2)s1 | 3.1 | 3 |  |  |
| CC(C)Oc1cc(NC(=N)c2ccccn2)ccc1-c1cnc(-c2ccccc2)o1 | 24 | 41 |  |  |
| CC(C)Oc1cc(NC(=N)c2ccccn2)ccc1-c1ccc(-c2ccccc2)o1.CS(=O)(=O)O | ≥ 25 | ≥ 25 | Non-toxic | IC50 [3]: 55 nM; concentration at 24 h [4]: 140 nM; concentration at 1 h [6]: 12.6 µM; concentration at 1 h [7]: 1900 nM; concentration at 24 h [8]: 600 nM; concentration at 24 h [9]: 600 nM; concentration at 1 h [10]: 4.7 µM |
| CC(C)Oc1cc(NC(=N)c2ncccn2)ccc1-c1ccc(-c2ccccc2)o1 | 27 | 18 |  |  |
| CC(C)Oc1cc(NC(=N)c2ccccn2)ccc1-c1ccc(-c2ccco2)o1.Cl | ≥ 25 | ≥ 25 | Non-toxic |  |
| CS(=O)(=O)O.N=C(Nc1ccc(-c2ccc(-c3ccccc3)o2)c(OC2CCCC2)c1)c1ccccn1 | ≥ 25 | ≥ 25 | Non-toxic |  |
| CC[C@@H]([C@H](C)O)n1ncn(-c2ccc(N3CCN(c4ccc(OC[C@@H]5CO[C@@](Cn6cncn6)(c6ccc(F)cc6F)C5)cc4)CC3)cc2)c1=O [POSACONAZOLE] |  |  |  | IC50 [11]: 1600 nM |

Source: ChEMBL document CHEMBL3792273, “Synthesis and pharmacological evaluation of mono-arylimidamides as antileishmanial agents” (Bioorg Med Chem Lett, 2016)
